Experimental data published in ChEMBL document CHEMBL3272033, “Physicochemical and pharmacological studies of some 8-substituted decahydroisoquinolines” (J Med Chem, 1976).

What was measured:
[1] = test system: Heart; experiment: Antiarrhythmic activity in Hartley guinea pig atria assessed as change in spontaneous rate at 73.4 uM/l after 5 mins; type: functional, Cavia porcellus
Procedure, shortened: (§1)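 Spontaneously beating isolated atria held under initial tension; bath fluid changed every 10 min; stabilised about 1 h. Maximum driving rate found with 1-ms square pulses at 50% above threshold voltage, 10 s every 30 s; the frequency just before failure of following is the MDR. Control is the mean of two determinations. Spontaneous rate recorded by tachograph. Values are % change from control at peak response, generally 5–30 min.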

[2] = organism: Homo sapiens; experiment: Drug absorption in buccal cavity in human at pH 9.3 after 5 mins by UV spectrometry; type: ADME, organism-based; settings: in vivo, other, pH 9.3, 5 min
Procedure, shortened: (§2)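 3 mg compound in 25 ml buffer (0.1 M phosphate pH 5.50 or 7.50; tetraborate pH 9.30) swished in the mouth for 5 min, expelled, and combined with a 10 ml water rinse. Made up to 50 ml; aliquot basified to pH 10 and ether-extracted, then back-extracted into 0.1 N HCl. UV absorbance read at λmax against Beer's law plots; the unrecovered fraction is taken as % absorbed. One to three subjects.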

[3] = Therapeutic index, ratio of LD50 for toxicity to ED50 for antiarrhythmic activity in ip dosed Swiss-Webster albino mouse; type: organism-based, Heart; settings: in vivo, read-out: Ratio LD50/ED50
[4] = organism: Homo sapiens; experiment: Drug absorption in buccal cavity in human at pH 5.50 after 5 mins by UV spectrometry; type: ADME, organism-based; settings: in vivo, other, pH 5.5, 5 min; procedure, shortened: as §2
[5] = test system: Mus musculus; experiment: Antiarrhythmic activity in ip dosed Swiss-Webster albino mouse assessed as prevention of chloroform-induced ventricular fibrillation; type: functional, Heart
[6] = Dissociation constant, pKa of the compound in 0.01 M potassium hydrogen phthalate; type: physicochemical
Procedure, shortened: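 pKa by potentiometric titration with 0.01 M potassium hydrogen phthalate in a thermostated vessel, stirred, under nitrogen bubbling, using glass and calomel electrodes. pKa is the mean pH at half-neutralization from four titrations. Endpoints were taken from parallel tangents on either side of the inflection.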

[7] = test system: Heart; experiment: Antiarrhythmic activity in Hartley guinea pig atria assessed as change in maximum driving rate at 73.4 uM/l after 5 mins; type: functional, Cavia porcellus; procedure, shortened: as §1
[8] = organism: Homo sapiens; experiment: Drug absorption in buccal cavity in human at pH 7.50 after 5 mins by UV spectrometry; type: ADME, organism-based; settings: in vivo, other, pH 7.5, 5 min; procedure, shortened: as §2
[9] = test system: Mus musculus; experiment: Toxicity in ip dosed Swiss-Webster albino mouse; type: organism-based; settings: in vivo
[10] = test system: Heart; experiment: Antiarrhythmic activity in Hartley guinea pig atria assessed as change in maximum driving rate at 66.1 uM/l after 5 mins; type: functional, Cavia porcellus; procedure, shortened: as §1
[11] = test system: Heart; experiment: Antiarrhythmic activity in Hartley guinea pig atria assessed as change in spontaneous rate at 66.1 uM/l after 5 mins; type: functional, Cavia porcellus; procedure, shortened: as §1
[12] = test system: Heart; experiment: Antiarrhythmic activity in Hartley guinea pig atria assessed as change in spontaneous rate at 60.2 uM/l after 5 mins; type: functional, Cavia porcellus; procedure, shortened: as §1
[13] = test system: Heart; experiment: Antiarrhythmic activity in Hartley guinea pig atria assessed as change in maximum driving rate at 60.2 uM/l after 5 mins; type: functional, Cavia porcellus; procedure, shortened: as §1
[14] = test system: Heart; experiment: Antiarrhythmic activity in Hartley guinea pig atria assessed as change in maximum driving rate at 55.2 uM/l after 5 mins; type: functional, Cavia porcellus; procedure, shortened: as §1
[15] = test system: Heart; experiment: Antiarrhythmic activity in Hartley guinea pig atria assessed as change in spontaneous rate at 55.2 uM/l after 5 mins; type: functional, Cavia porcellus; procedure, shortened: as §1
[16] = test system: Heart; experiment: Antiarrhythmic activity in Hartley guinea pig atria assessed as change in spontaneous rate at 65.2 uM/l after 5 mins; type: functional, Cavia porcellus; procedure, shortened: as §1
[17] = test system: Heart; experiment: Antiarrhythmic activity in Hartley guinea pig atria assessed as change in maximum driving rate at 65.2 uM/l after 5 mins; type: functional, Cavia porcellus; procedure, shortened: as §1
[18] = test system: Heart; experiment: Antiarrhythmic activity in Hartley guinea pig atria assessed as change in spontaneous rate at 58.6 uM/l after 5 mins; type: functional, Cavia porcellus; procedure, shortened: as §1
[19] = test system: Heart; experiment: Antiarrhythmic activity in Hartley guinea pig atria assessed as change in maximum driving rate at 58.6 uM/l after 5 mins; type: functional, Cavia porcellus; procedure, shortened: as §1
[20] = test system: Heart; experiment: Antiarrhythmic activity in Hartley guinea pig atria assessed as change in spontaneous rate at 55.0 uM/l after 5 mins; type: functional, Cavia porcellus; procedure, shortened: as §1
[21] = test system: Homo sapiens; experiment: Toxicity in human assessed as numbness at 5 x 10' -5 M administered topically to buccal cavity measured up to 15 to 20 mins; type: organism-based; settings: in vivo, topical_or_ocular, 50 µM
[22] = test system: Heart; experiment: Antiarrhythmic activity in Hartley guinea pig atria assessed as change in maximum driving rate at 55.0 uM/l after 5 mins; type: functional, Cavia porcellus; procedure, shortened: as §1
[23] = test system: Heart; experiment: Antiarrhythmic activity in Hartley guinea pig atria assessed as change in spontaneous rate at 65.0 uM/l after 5 mins; type: functional, Cavia porcellus; procedure, shortened: as §1
[24] = test system: Heart; experiment: Antiarrhythmic activity in Hartley guinea pig atria assessed as change in spontaneous rate at 32.5 uM/l after 5 mins; type: functional, Cavia porcellus; procedure, shortened: as §1
[25] = test system: Heart; experiment: Antiarrhythmic activity in Hartley guinea pig atria assessed as change in maximum driving rate at 65.0 uM/l after 5 mins; type: functional, Cavia porcellus; procedure, shortened: as §1
[26] = test system: Heart; experiment: Antiarrhythmic activity in Hartley guinea pig atria assessed as change in maximum driving rate at 32.5 uM/l after 5 mins; type: functional, Cavia porcellus; procedure, shortened: as §1
[27] = test system: Heart; experiment: Antiarrhythmic activity in Hartley guinea pig atria assessed as reversible decrease in maximum driving rate compound treated for 5 mins measured up to 2 hrs post washout; type: functional, tissue-based; settings: Cavia porcellus
Procedure, shortened: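 After compound exposure the bath was washed out. Two MDR determinations were made every 15 min for up to 2 h to follow reversibility and recovery toward control. Bath fluid was changed every 10 min.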

[28] = test system: Heart; experiment: Antiarrhythmic activity in Hartley guinea pig atria assessed as change in spontaneous rate at 15.4 uM/l after 5 mins; type: functional, Cavia porcellus; procedure, shortened: as §1
[29] = test system: Heart; experiment: Antiarrhythmic activity in Hartley guinea pig atria assessed as change in maximum driving rate at 61.6 uM/l after 5 mins; type: functional, Cavia porcellus; procedure, shortened: as §1
[30] = test system: Heart; experiment: Antiarrhythmic activity in Hartley guinea pig atria assessed as change in spontaneous rate at 61.6 uM/l after 5 mins; type: functional, Cavia porcellus; procedure, shortened: as §1
[31] = test system: Heart; experiment: Antiarrhythmic activity in Hartley guinea pig atria assessed as change in spontaneous rate at 30.8 uM/l after 5 mins; type: functional, Cavia porcellus; procedure, shortened: as §1
[32] = test system: Heart; experiment: Antiarrhythmic activity in Hartley guinea pig atria assessed as change in maximum driving rate at 30.8 uM/l after 5 mins; type: functional, Cavia porcellus; procedure, shortened: as §1
[33] = test system: Heart; experiment: Antiarrhythmic activity in Hartley guinea pig atria assessed as change in maximum driving rate at 15.4 uM/l after 5 mins; type: functional, Cavia porcellus; procedure, shortened: as §1

SMILES | Drug absorption [2] | selectivity ratio [3] | Drug absorption [4] | ED50 [5] | pKa [6] | Drug absorption [8] | LD50 [9] | also measured
CN1CC[C@H]2CCC[C@@H](NC(=O)c3ccccc3)[C@H]2C1 (mixture of isomers) | 40.6% | 5.9 | 9.3% | 242 µmol/kg | 9.18 | 16% | 1430 | Activity [1]: -7.2%; Activity [7]: -15.1%
CN1CC[C@H]2CCC[C@@H](NC(=O)c3ccccc3)[C@@H]2C1 (mixture of isomers) | 42.9% | 5.9 | 11.1% | 246 µmol/kg | 8.99 | 15.9% | 1450 | Activity [1]: -19.3%; Activity [7]: -17.6%
COc1ccccc1C(=O)N[C@@H]1CCC[C@@H]2CCN(C)C[C@@H]21 (mixture of isomers) | 35.1% | 7.3 | 1.2% | 116 µmol/kg | 9.11 | 5.3% | 847 | Activity [10]: -23.2%; Activity [11]: -25.5%
COc1ccccc1C(=O)N[C@@H]1CCC[C@@H]2CCN(C)C[C@H]21 (mixture of isomers) | 41.2% | 4.3 | 5.2% | 175 µmol/kg | 8.81 | 12.8% | 761 | Activity [10]: -19.8%; Activity [11]: -25%
COc1ccc(C(=O)N[C@@H]2CCC[C@@H]3CCN(C)C[C@@H]32)cc1 (mixture of isomers) | 30.6% | 5.8 | 4.7% | 268 µmol/kg | 9.19 | 7% | 1560 | Activity [10]: -15.1%; Activity [11]: -44.2%
COc1ccc(C(=O)N[C@@H]2CCC[C@@H]3CCN(C)C[C@H]32)cc1 (mixture of isomers) | 34.3% | 7.6 | 7.4% | 195 µmol/kg | – | 9% | 1490 | Activity [10]: -19.8%; Activity [11]: -21.5%
COc1ccc(C(=O)N[C@@H]2CCC[C@@H]3CCN(C)C[C@@H]32)cc1OC (mixture of isomers) | 17.6% | 8.9 | 7% | 199 µmol/kg | – | 10.4% | 1770 | Activity [12]: -16.9%; Activity [13]: -9.71%
COc1ccc(C(=O)N[C@@H]2CCC[C@@H]3CCN(C)C[C@H]32)cc1OC (mixture of isomers) | 27.1% | 9.8 | 16.8% | 164 µmol/kg | 8.89 | 18.9% | 1600 | Activity [12]: -20.2%; Activity [13]: -13.8%
COc1cc(C(=O)N[C@@H]2CCC[C@@H]3CCN(C)C[C@@H]32)cc(OC)c1OC (mixture of isomers) | 23.8% | 7.3 | 8.1% | 160 µmol/kg | 9.02 | 14.2% | 1170 | Activity [14]: -7%; Activity [15]: -9.8%
CN1CC[C@H]2CCC[C@@H](NC(=O)c3ccc(Cl)cc3)[C@H]2C1 (mixture of isomers) | 43.2% | 4.4 | 6.7% | 209 µmol/kg | – | 9.3% | 909 | Activity [16]: -13.1%; Activity [17]: -28.5%
CN1CC[C@H]2CCC[C@@H](NC(=O)c3ccc(Cl)cc3)[C@@H]2C1 (mixture of isomers) | 54.4% | 4.8 | 8.2% | 200 µmol/kg | 8.83 | 12.4% | 952 | Activity [16]: -57.4%; Activity [17]: -20%
CN1CC[C@H]2CCC[C@@H](NC(=O)c3ccc(Cl)c(Cl)c3)[C@H]2C1 (mixture of isomers) | 60.6% | 9.7 | 20.1% | 73 µmol/kg | 9.05 | 25.1% | 712 | Activity [18]: -21.7%; Activity [19]: -34.1%
COc1cc(C(=O)O[C@@H]2CCC[C@@H]3CCN(C)C[C@@H]32)cc(OC)c1OC (mixture of isomers) | 70.7% | 2.6 | 21.2% | 162 µmol/kg | 8.91 | 38.2% | 421 | Activity [20]: -53.2%; Activity [21]: Toxic; Activity [22]: -32.3%
CN1CC[C@H]2CCC[C@@H](OC(=O)c3ccc(Cl)cc3)[C@H]2C1 (mixture of isomers) | 86.5% | 4.7 | 13.7% | 257 µmol/kg | 8.9 | 43.7% | 1200 | Activity [23]: -52.3%; Activity [24]: -48.6%; Activity [21]: Toxic; Activity [25]: -53.3%; Activity [26]: -32.2%; Activity [27]: Dose-dependent effect
CN1CC[C@H]2CCC[C@@H](OC(=O)c3ccc(Cl)cc3)[C@@H]2C1 (mixture of isomers) | 84.7% | 5.2 | 17.4% | 146 µmol/kg | 8.75 | 42.7% | 757 | Activity [23]: -60.5%; Activity [21]: Toxic; Activity [25]: -55.8%
CN1CC[C@H]2CCC[C@@H](NS(=O)(=O)c3ccccc3)[C@H]2C1 (mixture of isomers) | 30.4% | 5.2 | 14.9% | 282 µmol/kg | 9.17 | 17.7% | 1460 | –
CN1CC[C@H]2CCC[C@@H](NS(=O)(=O)c3ccccc3)[C@@H]2C1 (mixture of isomers) | 37.1% | 3.3 | 11.9% | 347 µmol/kg | 8.87 | 20.4% | 1113 | –
C=C[C@H]1C[N@@]2CC[C@H]1C[C@@H]2[C@@H](O)c1ccnc2ccc(OC)cc12 [QUINIDINE] | – | – | – | – | – | – | 533 uM/L | –
C=C[C@H]1CN2CC[C@H]1C[C@@H]2[C@@H](O)c1ccnc2ccc(OC)cc12 [QUINIDINE] | – | – | – | 160 µmol/kg | – | – | – | Activity [28]: -18.8%; Activity [29]: -36.3%; Activity [30]: -36.1%; Activity [31]: -28.6%; Activity [32]: -22.8%; Activity [33]: -13.3%; Activity [27]: Dose-dependent effect
